RGS4 act = RGS4 potentiation or activation | HEK293 M3R/inducible RGS4, carbachol calcium flux Fluo4; active compounds read low | B-score at 10 µM | 310,000 compounds, 0.92% hits | AID 463111;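 active = B-score of the integrated calcium signal more than 4 SD below the library mean, with starting fluorescence not abnormally high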;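 note: negative B-score means reduced calcium response which marks RGS4 activation or potentiation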
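test system = HEK293 cells with stable M3R and inducible RGS4 | schedule = recording 10 s baseline at 1 Hz, 100 s post-agonist | technique = Fluo4-AM (2 µM) calcium-flux fluorescence, kinetic read | measure = Agonist-evoked peak-minus-minimum fluorescence over baseline, integrated ratio, B score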
MrgX1 ag = activates human MrgX1 receptor signaling; Q96LB2; MrgX1-HEK293 cells, Fluo-4 calcium fluorescence, agonist mode; active compounds read high; B-score at 10 µM; 310,000 compounds, 0.44% hits; AID 588627;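 active = calcium response B-score plate-corrected fluorescence ratio at least 3 library SD, with starting fluorescence B-score inside 5 SD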
Target sequence (Q96LB2 whole entry, looked up): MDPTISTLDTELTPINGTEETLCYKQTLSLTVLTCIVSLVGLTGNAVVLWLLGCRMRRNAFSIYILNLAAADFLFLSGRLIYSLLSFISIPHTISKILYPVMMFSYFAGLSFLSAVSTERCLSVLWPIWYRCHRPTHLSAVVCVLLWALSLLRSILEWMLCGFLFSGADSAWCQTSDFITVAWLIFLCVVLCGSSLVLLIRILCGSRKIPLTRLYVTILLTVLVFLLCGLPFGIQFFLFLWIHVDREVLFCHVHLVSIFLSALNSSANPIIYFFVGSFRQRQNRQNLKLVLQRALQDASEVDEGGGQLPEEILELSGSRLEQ
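Material: MrgX1-expressing HEK293 cells; input: 15,000 cells per well; doses: test compound given as first of three sequential additions; schedule: overnight plating before 1 h dye loading; technique: Fluo-4 NW calcium-flux fluorescence, kinetic read; evaluation: baseline-normalised fluorescence change ratio, B-scored; control set: plate-wise positive and negative controls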
MrgX1 PAM = allosterically activates human MrgX1 receptor signaling. MrgX1-HEK293, Fluo-4 calcium flux, FDSS; active compounds read high. B-score at 10 µM. Q96LB2. 310,000 compounds, 0.63% hits;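 active = plate-corrected calcium response at least 3 library SD above typical, normal starting fluorescence, not activating the receptor alone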;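 note: compound read alongside a low EC10 to EC30 dose of BAM8-22 agonist; peak minus trough fluorescence over baseline measured at the second addition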
RGS4 inh = human RGS4 inhibition; 310,000 compounds, 0.45% hits; HEK293 M3R/RGS4 inducible, Fluo-4 calcium flux; active compounds read high; triggered by carbachol at its EC20; B-score at 10 µM;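 active = B-score, a plate-corrected calcium signal, over three deviations above library mean, with baseline fluorescence within five deviations of library mean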;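 note: RGS4 expression induced by doxycycline in cells with stable M3 receptor; B-score is computed from the integrated fluorescence ratio over baseline after carbachol; higher B-score means a larger calcium signal and so more RGS4 inhibition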
Target sequence (P49798 whole entry, looked up): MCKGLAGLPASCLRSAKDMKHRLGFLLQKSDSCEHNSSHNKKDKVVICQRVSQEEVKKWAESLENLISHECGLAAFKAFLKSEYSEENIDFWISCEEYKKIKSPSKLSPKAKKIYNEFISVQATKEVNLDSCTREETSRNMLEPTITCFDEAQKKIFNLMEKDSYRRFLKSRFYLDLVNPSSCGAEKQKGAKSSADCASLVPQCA
MrgX1 antagonist = human MrgX1 receptor antagonism, primary screen; MRGX1-HEK293 calcium flux, Fluo-4, BAM8-22 antagonism; active compounds read low; B-score at 10 µM; 310,000 compounds, 1.3% hits;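 active = calcium-response B-score plate-corrected more than 3 library SD below zero, starting fluorescence within 5 deviations, no agonist response on first addition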;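 note: peak minus trough fluorescence over baseline after final BAM8-22 challenge near maximal dose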
MrgX1 antag conf = reconfirmed antagonist of human MrgX1 receptor signaling; shares compounds with MrgX1 antagonist; MrgX1-HEK293, BAM8-22 calcium flux, Fluo-4; active compounds read low; remaining BAM8-22 calcium response % of control (active compounds read low), % at 10 µM; 2,300 compounds, 19% hits; AID 602420;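 active = remaining agonist calcium response no higher than 100% minus 3 SD of agonist-only control wells, with starting fluorescence near control levels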;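 note: agonist BAM8-22 given at a near maximal EC90 to ECmax level; peak minus minimum fluorescence divided by baseline after agonist addition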
HEK293 Ca flux = MrgX1 antagonist counter-screen hit in parental HEK293 cells; Fluo-4 calcium fluorescence, FDSS; shares compounds with MrgX1 antagonist; fluorescence ratio F(max-min)/F0 at 10 µM; 4,000 compounds, 2% hits;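 active = duplicate-averaged calcium fluorescence ratio at least three times the standard deviation of buffer wells, a nonspecific response in parental cells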
HEK293 Ca counter = activity in parental HEK293 cells without MrgX1; fluorescence ratio F(max-min)/F0 at 10 µM; parental HEK293 calcium flux, Fluo-4 fluorescence ratio; active compounds read high; shares compounds with MrgX1 antagonist; AID 624114; 4,000 compounds, 0.4% hits;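 active = calcium fluorescence ratio, averaged over duplicates, at least 3 SD of the buffer-well ratio, meaning a nonspecific response in receptor-free cells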;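 note: untransfected parental HEK293 lacking MrgX1 used as counterscreen for MrgX1 allosteric activators; fluorescence change taken during the second addition on a kinetic imager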
HEK293 Ca cntr2 = counter-screen for MrgX1 activators: effect in parental HEK293 cells. shares compounds with MrgX1 antagonist. Fluo-4 calcium fluorescence (FDSS); active compounds read high. fluorescence ratio F(max-min)/F0 at 10 µM. 4,000 compounds, 8.7% hits. AID 624115;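 active = calcium fluorescence ratio at least three times the spread of buffer wells, meaning a non-specific response in parental cells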
The depositor's hits bear a star; i = inactive; · = no result shown. This is a sample that favours compounds with a hit; in the whole collection about 3.5% have one here.

SMILES	RGS4 act	MrgX1 ag	MrgX1 PAM	RGS4 inh	MrgX1 antagonist	MrgX1 antag conf	HEK293 Ca flux	HEK293 Ca counter	HEK293 Ca cntr2
COC(=O)C1CSc2[nH]c(=O)sc2C1c1ccccc1 (stereo not given)	i	i	i	i	-5.67*	i	i	i	i
CCCCCCCCCCOC(=O)Cn1c(COc2ccccc2)[n+](C)c2ccccc21	-9.26*	i	i	i	-9.99*	i	i	i	i
CC(=O)NCC(=O)OCC(=O)c1ccc(Br)cc1	i	i	i	i	i	·	·	·	·
COc1ccc2oc(C(=O)OCC(=O)Nc3ccc(N4CCOCC4)cc3)c(C)c2c1	i	i	i	i	-8.49*	i	i	i	i
CC1CCC2(CC1)NC(=O)N(CC(=O)Nc1ccc(N3CCOCC3)cc1)C2=O (stereo not given)	i	i	i	i	-4.68*	83.5%*	i	i	i
COc1cccc(NC(=O)CN(C)C(=O)c2cccnc2Sc2ccc(C)c(C)c2)c1	i	i	i	i	-7.21*	i	i	i	i
CC(C)(C)C(=O)Nc1sc2c(c1C#N)CCN(Cc1ccccc1)C2	i	i	i	i	-5.13*	i	i	i	i
COc1cc(NC(=O)CCN2CCN(c3ccccc3F)CC2)cc(OC)c1	i	i	i	i	-4.83*	i	i	i	i
Cc1ccc(-n2c(SCC(N)=O)nnc2-c2ccccn2)cc1	i	i	i	i	i	·	·	·	·
CC(=O)NCCc1ccc(S(=O)(=O)NC2OC(=O)c3ccccc32)cc1 (stereo not given)	i	i	i	i	-4.8*	i	i	i	i
O=C(C1CCCCC1)N1CCN(c2ccnc3cc(Cl)ccc23)CC1	i	i	i	i	-11.9*	i	i	i	i
COc1cc(NC(=O)C2=C(C)OCCS2)c(Cl)cc1C(=O)NCCN(C)C	i	i	i	i	i	·	·	·	·
Cc1cc(-c2csc3ncnc(N4CCN(C)CC4)c23)cc(C)c1C	i	i	i	i	-4.89*	i	i	i	i
O=C(/C=C1\SC(=O)N(CC(=O)Nc2ccc(Cl)cc2)C1=O)Nc1ccc(F)cc1	i	i	i	i	i	·	·	·	·
CSCCC(NC(=O)COc1ccccc1)C(=O)NCC1COc2ccccc2O1 (stereo not given)	i	i	i	i	i	·	·	·	·
Cc1cc(C(F)(F)F)c(C#N)c(SCC(=O)Nc2nc3ccccc3s2)n1	i	i	i	i	i	·	·	·	·
CCN(CC)C(=O)NC(c1ccc(C)c(F)c1)C(Cl)(Cl)Cl (stereo not given)	i	i	i	i	i	·	·	·	·
COc1ccc(Cl)cc1NS(=O)(=O)N1CCOCC1	i	i	i	i	-6.22*	i	i	i	i
O=C1/C(=C/c2ccc([N+](=O)[O-])cc2)CCc2ccccc21	i	i	i	i	i	·	·	·	·
COc1ccc(C2N(c3ccc(F)cc3)C(=O)C3CCCN32)cc1 (stereo not given)	i	i	i	i	-6.34*	i	i	i	i
CCN1c2ccc(S(=O)(=O)N3CCOCC3)cc2N(Cc2ccc(OC)cc2)C1C (stereo not given)	i	i	i	i	-4.71*	i	i	i	i
CC1(C)CC(=O)C(C=Nc2cccnc2)=C(O)C1	i	i	i	i	-4.62*	i	i	i	i
Cc1ccc(C2CC2c2n[nH]c(=S)n2-c2ccc(Cl)cc2)cc1 (stereo not given)	i	i	i	i	i	·	·	·	·
O=C(Oc1ccc(-c2nnco2)cc1)N1CCOCC1	i	i	i	i	-5.04*	i	i	i	i
COc1cc2c(cc1OC)CC(=O)NC=C2	i	i	i	i	i	·	·	·	·
SMILES	RGS4 act	MrgX1 ag	MrgX1 PAM	RGS4 inh	MrgX1 antagonist	MrgX1 antag conf	HEK293 Ca flux	HEK293 Ca counter	HEK293 Ca cntr2
CCOc1ccc(C2C(C#N)=C(N)Oc3cc(C)n(CCN(C)C)c(=O)c32)cc1OCC (stereo not given)	i	i	i	i	-4.52*	i	i	i	i
O=C(COc1cccc2ccccc12)Nc1ccc(Cl)cc1C(=O)O	i	i	i	i	-7.46*	74.4%*	i	i	i
O=S(=O)(c1ccc(Cl)cc1)N1CCC(n2cnc3cc(C(F)(F)F)ccc32)CC1	i	i	i	i	i	·	·	·	·
COc1cc(Cl)c(CN2CCCC(CO)(Cc3ccccc3F)C2)cc1OC (stereo not given)	i	i	i	i	i	·	·	·	·
CC(CC(=O)NCCc1ccc(Cl)cc1)S(=O)(=O)c1ccc2c(c1)NC(=O)CO2 (stereo not given)	i	i	i	i	i	·	·	·	·
CCCCn1c(N)c(N(CC(C)C)C(=O)C2CC(=O)N(c3ccc(CC)cc3)C2)c(=O)[nH]c1=O (stereo not given)	i	i	i	i	i	·	·	·	·
Cc1cc(N2CCN(c3ccccc3)CC2)nc(-c2ccccc2)n1	i	i	i	i	i	·	·	·	·
O=C1CCSc2ccc(Cl)cc2N1Cc1ccccc1	i	i	i	i	-4.56*	75.1%*	i	i	i
CC(NC(=O)Cc1cccc(C(F)(F)F)c1)c1ccc(F)cc1 (stereo not given)	i	i	i	i	i	·	·	·	·
Cc1ccc2oc(-c3cccc(N)c3)nc2c1	i	i	i	i	-6.24*	i	i	i	i
COc1ccc(C(CNc2ncnc3sc(C)c(C)c23)N(C)C)cc1 (stereo not given)	i	i	i	i	i	·	·	·	·
Cn1c(CCN2CCOCC2)nc2cc(NC(=O)c3cccs3)ccc21	i	i	i	i	i	·	·	·	·
Cc1sc2nc(SCC(=O)NCc3ccco3)n(C)c(=O)c2c1C	i	i	i	i	i	·	·	·	·
O=C(CNC(=O)c1ccc(Br)o1)NCc1ccc(Cl)cc1Cl	i	i	i	i	-4.78*	i	i	i	i
Cc1noc(C)c1C(=O)Nc1nc2ccc(S(C)(=O)=O)cc2s1	i	i	i	i	-7.5*	i	i	i	i
